# Experimental data as given in ChEMBL document CHEMBL4390647, “Efficient click chemistry towards novel 1H-1,2,3-triazole-tethered 4H-chromene-d-glucose conjugates: Design, synthesis and evaluation of in vitro antibacterial, MRSA and antifungal activities” (Eur J Med Chem, 2019).
# Legend:
# Pseudomonas aeruginosa = test: Antibacterial activity against Pseudomonas aeruginosa […] measured after 18 to 20 hrs by microbroth dilution method; type: functional
# Outline: (§1)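 Inoculum from a 4–6-h broth adjusted to 0.5 McFarland, final 5 × 10⁵ CFU/mL. Incubation at 35°C for 18–20 h. MIC taken as the lowest concentration giving complete inhibition of visible growth; three experiments.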
# Saccharomyces cerevisiae = test: Antifungal activity against Saccharomyces cerevisiae SH 20 after 72 hrs by agar dilution method; type: functional; details: SH 20, 72 h
# Outline: (§2)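 Agar dilution on Sabouraud dextrose agar, with compounds at […] to 0.78 μM in twofold steps. Fungal suspensions at 10 CFU/mL as printed were applied to the compound-containing plates. Incubation at 35°C; MIC read after 72 h. Three experiments.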
# Candida albicans = test: Antifungal activity against Candida albicans ATCC 7754 after 72 hrs by agar dilution method; type: functional; details: ATCC 7754, 72 h; outline: as §2
# Escherichia coli = test: Antibacterial activity against Escherichia coli ATCC 25922 measured after 18 to 20 hrs by microbroth dilution method; type: functional; outline: as §1
# Staphylococcus aureus [1] = test: Antibacterial activity against Staphylococcus aureus ATCC 11632 after 18 to 20 hrs by microbroth dilution method; type: functional; outline: as §1
# Bacillus subtilis = test: Antibacterial activity against Bacillus subtilis ATCC 11774 after 18 to 20 hrs by microbroth dilution method; type: functional; outline: as §1
# Salmonella typhimurium = test: Antibacterial activity against Salmonella typhimurium ATCC 14028 measured after 18 to 20 hrs by microbroth dilution method; type: functional, Salmonella enterica subsp. enterica serovar Typhimurium; details: Salmonella enterica; outline: as §1
# Aspergillus niger = test: Antifungal activity against Aspergillus niger ATCC 439 measured after 72 hrs by agar dilution method; type: functional; details: ATCC 439, 72 h; outline: as §2
# [2] = Cytotoxicity against mouse RAW264.7 cells assessed as growth inhibition at 50 ug/mL after 120 hrs by MTT assay relative to control; type: cell-based; details: read-out: GI
# Outline: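 RAW 264.7 mouse macrophages were seeded at 25,000 cells/well and left to attach overnight. Compound in DMSO was added from a 200× concentrate, in duplicate wells, to a 50 μg/mL test level; DMSO served as control. Exposure 120 h at 37°C in 5% CO₂. MTT (4 mg/mL in PBS) was added for 4 h, formazan dissolved in DMSO, and absorbance read at 560 nm. Viability expressed as % of untreated cells, mean ± SE of at least three independent experiments.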
# [3] = system: Staphylococcus epidermidis; test: Antibacterial activity against Staphylococcus epidermidis ATCC 12228 after 18 to 20 hrs by microbroth dilution method; type: functional; outline: as §1
# Aspergillus flavus = test: Antifungal activity against Aspergillus flavus ATCC 204304 measured after 72 hrs by agar dilution method; type: functional; details: ATCC 204304, 72 h; outline: as §2
# Staphylococcus aureus [4] = test: Antibacterial activity against Staphylococcus aureus MRSA198 clinical isolate-3 measured after 18 to 20 hrs by microbroth dilution method; type: functional; details: MRSA198 isolate-3
# Klebsiella pneumoniae = test: Antibacterial activity against measured after Klebsiella pneumoniae ATCC 4352 measured after 18 to 20 hrs by microbroth dilution method; type: functional; outline: as §1
# Staphylococcus aureus [5] = test: Antibacterial activity against Staphylococcus aureus MRSA198 clinical isolate-1 measured after 18 to 20 hrs by microbroth dilution method; type: functional; details: MRSA198 isolate-1
# Staphylococcus aureus [6] = test: Antibacterial activity against Staphylococcus aureus MRSA198 clinical isolate-2 measured after 18 to 20 hrs by microbroth dilution method; type: functional; details: MRSA198 isolate-2
Compound,MIC (Pseudomonas aeruginosa) [µM],MIC (Saccharomyces cerevisiae) [µM],MIC (Candida albicans) [µM],MIC (Escherichia coli) [µM],MIC (Staphylococcus aureus [1]) [µM],MIC (Bacillus subtilis) [µM],MIC (Salmonella typhimurium) [µM],MIC (Aspergillus niger) [µM],"inhibition at 120 h, 50 ug/mL [2] [%]",MIC [3] [µM],MIC (Aspergillus flavus) [µM],MIC (Staphylococcus aureus [4]) [µM],MIC (Klebsiella pneumoniae) [µM],MIC (Staphylococcus aureus [5]) [µM],MIC (Staphylococcus aureus [6]) [µM]
COc1cccc(C2C(C#N)=C(N)Oc3cc(OCc4cn([C@@H]5O[C@H](COC(C)=O)[C@@H](OC(C)=O)[C@H](OC(C)=O)[C@H]5OC(C)=O)nn4)ccc32)c1 (some centres not stated),400,25,400,200,400,200,100,400,25.1,100,1.56,400,6.25,–,–
CC(=O)OC[C@H]1O[C@@H](n2cc(COc3ccc4c(c3)OC(N)=C(C#N)C4c3ccccc3[N+](=O)[O-])nn2)[C@H](OC(C)=O)[C@@H](OC(C)=O)[C@@H]1OC(C)=O (some centres not stated),400,–,50,50,6.25,100,–,400,15.4,12.5,6.25,3.12,400,6.25,1.56
COc1cc(OC)cc(C2C(C#N)=C(N)Oc3cc(OCc4cn([C@@H]5O[C@H](COC(C)=O)[C@@H](OC(C)=O)[C@H](OC(C)=O)[C@H]5OC(C)=O)nn4)ccc32)c1 (some centres not stated),–,6.25,25,100,100,50,50,100,19.5,3.12,50,200,100,400,400
COc1ccc(C2C(C#N)=C(N)Oc3cc(OCc4cn([C@@H]5O[C@H](COC(C)=O)[C@@H](OC(C)=O)[C@H](OC(C)=O)[C@H]5OC(C)=O)nn4)ccc32)c(OC)c1 (some centres not stated),–,50,12.5,–,1.56,50,50,400,12.4,25,–,6.25,12.5,1.56,1.56
CC(=O)OC[C@H]1O[C@@H](n2cc(COc3ccc4c(c3)OC(N)=C(C#N)C4c3ccc(N(C)C)cc3)nn2)[C@H](OC(C)=O)[C@@H](OC(C)=O)[C@@H]1OC(C)=O (some centres not stated),1.56,100,12.5,12.5,100,100,50,–,19.6,–,12.5,200,–,400,400
O=C(O)c1cn(C2CC2)c2cc(N3CCNCC3)c(F)cc2c1=O [CIPROFLOXACIN],1.56,–,–,1.56,3.12,3.12,1.56,–,–,3.12,–,–,1.56,–,–
COc1cccc(OC)c1C(=O)N[C@@H]1C(=O)N2[C@@H]1SC(C)(C)[C@@H]2C(=O)O [METHICILLIN],400,–,–,400,400,400,400,–,–,400,–,–,400,–,–
Clc1ccc(COC(Cn2ccnc2)c2ccc(Cl)cc2Cl)c(Cl)c1 (configuration not stated) [MICONAZOLE],–,3.12,3.12,–,–,–,–,1.56,–,–,1.56,–,–,–,–
CN[C@H](CC(C)C)C(=O)N[C@H]1C(=O)N[C@@H](CC(N)=O)C(=O)N[C@H]2C(=O)N[C@H]3C(=O)N[C@H](C(=O)N[C@H](C(=O)O)c4cc(O)cc(O)c4-c4cc3ccc4O)[C@H](O)c3ccc(c(Cl)c3)Oc3cc2cc(c3O[C@@H]2O[C@H](CO)[C@@H](O)[C@H](O)[C@H]2O[C@H]2C[C@](C)(N)[C@H](O)[C@H](C)O2)Oc2ccc(cc2Cl)[C@H]1O [VANCOMYCIN],3.12,–,–,3.12,1.56,0.78,3.12,–,–,3.12,–,1.56,3.12,1.55,1.56
